From ChEMBL document CHEMBL1125458, “3-O-alkylascorbic acids as free radical quenchers. 3. Protective effect on coronary occlusion-reperfusion induced arrhythmias in anesthetized rats” (1992)

Columns and labels:
Rattus norvegicus [1] = species on record: Rattus norvegicus; assay: Inhibitory effect on production of active oxygen species by rat peritoneal exudate macrophages; assay type: functional; set-up: concentration or dose not given beside the values
Outline: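 Peritoneal exudate macrophages harvested 3 days after ip liquid paraffin (male Wistar rats), >90% viable. Assay: 125 mM sodium phosphate pH 6.5, 0.08 mM EDTA, 1.2 U LDH, 0.32 mM NADH, (2–3) × 10^6 cells, compound in DMF, 1 × 10^-4 M. Started with NADH.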

Rattus norvegicus [2] = assay: Effect (1 mg/kg, iv) on coronary reperfusion-induced arrhythmias was assessed in anesthetized rats.(Intervals of ventricular tachycardia (VT)+ventricular fibrillation (VF) within 600 s; assay type: functional, Cardiac ventricle
Rattus norvegicus [3] = species on record: Rattus norvegicus; assay: Inhibition of lipid peroxidation in rat liver microsomes.; assay type: functional; set-up: concentration or dose not given beside the values; conditions: dose or concentration not given here
Outline: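 Wistar rat liver microsomes (2.0 mg protein) in 83.5 mM KCl, 37.2 mM Tris-HCl pH 7.4 with 1 mM ADP, 10 µM FeCl3, 0.02 mM NADPH; compound added in DMF, tested at 10^-5 M. 37 °C, 20 min. Malondialdehyde measured by thiobarbituric acid method, A532; % inhibition, mean ± SD, n = 3–6.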

Rattus norvegicus [4] = assay: Effect (10 mg/kg, iv) on coronary reperfusion-induced arrhythmias was assessed in anesthetized rats.(Intervals of ventricular tachycardia (VT)+ventricular fibrillation (VF) within 600 s.; assay type: functional, Cardiac ventricle
Rattus norvegicus [5] = assay: Effect (10 mg/kg, iv) on coronary reperfusion-induced arrhythmias was assessed in anesthetized rats.(Intervals of ventricular tachycardia (VT)+ventricular fibrillation (VF) within 600 s; assay type: functional, Cardiac ventricle
Cavia porcellus [6] = species on record: Cavia porcellus; assay: Inhibitory activity on atrial rate in isolated Guinea pig right atrea at 0.03 mg/mL concentration; assay type: functional, Cardiac atrium
Outline: (§1)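 Right atria from male Hartley guinea pigs (450–550 g), loaded at 0.5 g, in Tyrode's solution at 37 °C gassed with 95% O2/5% CO2. Equilibrated at least 30 min until rate stable within 5 beats/min; spontaneous rate and contractile force recorded on polygraph after compound addition.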

Cavia porcellus [7] = species on record: Cavia porcellus; assay: Inhibitory activity on atrial contractility in isolated Guinea pig right atrea at 0.03 mg/mL concentration p<0.05; assay type: functional, Cardiac atrium; outline: as §1
Cavia porcellus [8] = species on record: Cavia porcellus; assay: Inhibitory activity on atrial rate in isolated Guinea pig right atrea at 0.3 mg/mL concentration; assay type: functional, Cardiac atrium; outline: as §1
Cavia porcellus [9] = species on record: Cavia porcellus; assay: Inhibitory activity on atrial contractility in isolated Guinea pig right atrea at 0.3 mg/mL concentration; assay type: functional, Cardiac atrium; outline: as §1
Cavia porcellus [10] = species on record: Cavia porcellus; assay: Inhibitory activity on atrial rate in isolated Guinea pig right atrea at 0.1 mg/mL concentration; assay type: functional, Cardiac atrium; outline: as §1
Cavia porcellus [11] = species on record: Cavia porcellus; assay: Inhibitory activity on atrial contractility in isolated Guinea pig right atrea at 0.1 mg/mL concentration p<0.05; assay type: functional, Cardiac atrium; outline: as §1
Rattus norvegicus [12] = assay: Effect (30 mg/kg, po) on coronary reperfusion-induced arrhythmias was assessed in anesthetized rats.(Intervals of ventricular tachycardia (VT)+ventricular fibrillation (VF) within 600 s.; assay type: functional, Cardiac ventricle
Outline: (§2)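 Male Wistar rats (350–450 g) dosed orally 1 h before occlusion, then anesthetized with pentobarbital (60 mg/kg ip) and ventilated. LAD ligated 5 min, reperfused 10 min; VT plus VF durations summed within 600 s. Mean ± SE, n = 5–10; line 2 value is the minimum effective dose.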

Rattus norvegicus [13] = assay: Effect (30 mg/kg, iv) on coronary reperfusion-induced arrhythmias was assessed in anesthetized rats.(Intervals of ventricular tachycardia (VT)+ventricular fibrillation (VF) within 600 s.; assay type: functional, Cardiac ventricle
Cavia porcellus [14] = species on record: Cavia porcellus; assay: Inhibitory activity against atrial contractility in isolated Guinea pig right atrea at 0.03 mg/mL concentration; assay type: functional, Cardiac atrium; outline: as §1
Cavia porcellus [15] = species on record: Cavia porcellus; assay: Inhibitory activity against atrial contractility in isolated Guinea pig right atrea at 0.1 mg/mL concentration; assay type: functional, Cardiac atrium; outline: as §1
Rattus norvegicus [16] = assay: Change in arterial blood pressure was measured at 10 mg/kg dose(iv) in anesthetized rats; assay type: functional, Artery
Outline: (§3)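 Male Wistar rats, pentobarbital 60 mg/kg ip, supine. Compound suspended in saline with 1% olive oil and 1% Tween 80, injected via femoral vein. Femoral arterial pressure monitored 10 min after injection; change in mmHg, mean ± SE, n = 3–4.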

Rattus norvegicus [17] = assay: Change in heart rate was measured at 30 mg/kg dose(iv) in anesthetized rats; assay type: functional
Outline: (§4)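 Anesthetized male Wistar rats (pentobarbital 60 mg/kg ip); compound in saline/1% olive oil/1% Tween 80 given by femoral vein. Lead II ECG recorded and heart rate read by beat-to-beat tachograph for 10 min after dosing; change in beats/min, mean ± SE, n = 3–4.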

Rattus norvegicus [18] = assay: Change in heart rate was measured at 10 mg/kg dose(iv) in anesthetized rats; assay type: functional; outline: as §4
Cavia porcellus [19] = species on record: Cavia porcellus; assay: Inhibitory activity against atrial rate in isolated Guinea pig right atrea at 0.03 mg/mL concentration; assay type: functional, Cardiac atrium; outline: as §1
Rattus norvegicus [20] = assay: Change in arterial blood pressure was measured at 30 mg/kg dose(iv) in anesthetized rats; assay type: functional, Artery; outline: as §3
Cavia porcellus [21] = species on record: Cavia porcellus; assay: Inhibitory activity against atrial rate in isolated Guinea pig right atrea at 0.3 mg/mL concentration; assay type: functional, Cardiac atrium; outline: as §1
Rattus norvegicus [22] = assay: Antiarrhythmic activity against anesthetized rats after peroral administration; assay type: functional, Heart; outline: as §2
Cavia porcellus [23] = species on record: Cavia porcellus; assay: Inhibitory activity against atrial rate in isolated Guinea pig right atrea at 0.1 mg/mL concentration; assay type: functional, Cardiac atrium; outline: as §1
Rattus norvegicus [24] = assay: Effect (10 mg/kg, po) on coronary reperfusion-induced arrhythmias was assessed in anesthetized rats.(Intervals of ventricular tachycardia (VT)+ventricular fibrillation (VF) within 600 s.; assay type: functional, Cardiac ventricle; outline: as §2
Cavia porcellus [25] = species on record: Cavia porcellus; assay: Inhibitory activity against atrial contractility in isolated Guinea pig right atrea at 0.3 mg/mL concentration; assay type: functional, Cardiac atrium; outline: as §1
Rattus norvegicus [26] = assay: Antiarrhythmic activity against anesthetized rats after intravenous administration; assay type: functional, Heart
Rattus norvegicus [27] = assay: Effect (100 mg/kg, po) on coronary reperfusion-induced arrhythmias was assessed in anesthetized rats.(Intervals of ventricular tachycardia (VT)+ventricular fibrillation (VF) within 600 s.; assay type: functional, Cardiac ventricle; outline: as §2
Cavia porcellus [28] = species on record: Cavia porcellus; assay: Inhibitory activity on atrial contractility in isolated Guinea pig right atria at 0.1 mg/mL concentration; assay type: functional; conditions: Cardiac atrium; outline: as §1
Cavia porcellus [29] = species on record: Cavia porcellus; assay: Inhibitory activity on atrial contractility in isolated Guinea pig right atria at 0.03 mg/mL concentration; assay type: functional; conditions: Cardiac atrium; outline: as §1
Cavia porcellus [30] = species on record: Cavia porcellus; assay: Inhibitory activity on atrial rate in isolated Guinea pig right atria at 0.03 mg/mL concentration; assay type: functional; conditions: Cardiac atrium; outline: as §1
Cavia porcellus [31] = species on record: Cavia porcellus; assay: Inhibitory activity on atrial contractility in isolated Guinea pig right atria at 0.3 mg/mL concentration; assay type: functional; conditions: Cardiac atrium; outline: as §1
Cavia porcellus [32] = species on record: Cavia porcellus; assay: Inhibitory activity on atrial rate in isolated Guinea pig right atria at 0.1 mg/mL concentration; assay type: functional; conditions: Cardiac atrium
Outline: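 Right atria from male Hartley guinea pigs (450–550 g), held under a 0.5 g load at 37 °C in Tyrode's solution gassed with 95% O2 + 5% CO2. After at least 30 min equilibration (rate stable within 5 beats/min), atrial rate and contractile force of spontaneously beating preparations were recorded on a polygraph with compound present.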

Rattus norvegicus [33] = assay: Effect (30 mg/kg, iv) on coronary reperfusion-induced arrhythmias was assessed in anesthetized rats. (Intervals of ventricular tachycardia (VT)+ventricular fibrillation (VF) within 600 s.; assay type: functional, Cardiac ventricle
Rattus norvegicus [34] = assay: Change in heart rate was measured at 1 mg/kg dose(iv) in anesthetized rats; assay type: functional; outline: as §4
Rattus norvegicus [35] = assay: inhibitory activity was tested against anesthetized rats; assay type: functional
Rattus norvegicus [36] = assay: Change in arterial blood pressure was measured at 1 mg/kg dose(iv) in anesthetized rats; assay type: functional, Artery; outline: as §3
Rattus norvegicus [37] = assay: Change in heart rate was measured at 3 mg/kg dose(iv) in anesthetized rats; assay type: functional; outline: as §4
Rattus norvegicus [38] = assay: Change in arterial blood pressure was measured at 3 mg/kg dose(iv) in anesthetized rats; assay type: functional, Artery; outline: as §3

CCCCCCCCCCC(=O)COC1=C(O)C(=O)OC1C(O)CO (stereo unspecified)
Inhibition (Rattus norvegicus [1]): 11.1% | Arrhythmias times (Rattus norvegicus [2]): 205 | inhibition (Rattus norvegicus [3]): 88%

CCCCCCCCCCCCCCCCC(=O)COC1=C(O)C(=O)OC1C(O)CO (stereo unspecified)
Arrhythmias times (Rattus norvegicus [4]): 521 | inhibition (Rattus norvegicus [3]): 43%

CCCCCCCCCCCCOC1=C(O)C(=O)OC1C(O)CO (stereo unspecified)
Arrhythmias times (Rattus norvegicus [5]): 49 | Inhibition (Rattus norvegicus [1]): 38.7% | inhibition (Rattus norvegicus [3]): 91%

CCCCCCCCc1ccc(C(=O)COC2=C(O)C(=O)OC2C(O)CO)cc1 (stereo unspecified)
Inhibition (Cavia porcellus [6]): -0.4% | Inhibition (Cavia porcellus [7]): 15.8% | Inhibition (Cavia porcellus [8]): 0.3% | Inhibition (Cavia porcellus [9]): 45% | Arrhythmias times (Rattus norvegicus [4]): 461 | Inhibition (Cavia porcellus [10]): -0.9% | inhibition (Rattus norvegicus [3]): 88% | Inhibition (Cavia porcellus [11]): 33.5%

CCCCCCCCCCOC1=C(O)C(=O)OC1C(O)CO (stereo unspecified)
Inhibition (Rattus norvegicus [1]): 15.9% | Arrhythmias times (Rattus norvegicus [12]): 283.6 | Arrhythmias times (Rattus norvegicus [2]): 291 | inhibition (Rattus norvegicus [3]): 93%

CCCCCCCCCCCCCCC(=O)COC1=C(O)C(=O)OC1C(O)CO (stereo unspecified)
Inhibition (Rattus norvegicus [1]): 36.8% | Arrhythmias times (Rattus norvegicus [13]): 445 | inhibition (Rattus norvegicus [3]): 65%

CCCCCCCCCCCCC(=O)COC1=C(O)C(=O)OC1C(O)CO (stereo unspecified)
Inhibition (Cavia porcellus [14]): 25% | Inhibition (Cavia porcellus [15]): 30.2% | Delta blood pressure (Rattus norvegicus [16]): -5 mmHg | Delta heart rate (Rattus norvegicus [17]): -35 beats min-1 | Delta heart rate (Rattus norvegicus [18]): -8.3 beats min-1 | Inhibition (Cavia porcellus [19]): 12.9% | Delta blood pressure (Rattus norvegicus [20]): -17.7 mmHg | Inhibition (Rattus norvegicus [1]): 6.3% | Inhibition (Cavia porcellus [21]): 13% | Arrhythmias times (Rattus norvegicus [12]): 313.3 | Arrhythmias times (Rattus norvegicus [2]): 185 | Efficacy (Rattus norvegicus [22]): >30 mg/kg | Inhibition (Cavia porcellus [23]): 14.6% | Arrhythmias times (Rattus norvegicus [24]): 378.2 | inhibition (Rattus norvegicus [3]): 85% | Inhibition (Cavia porcellus [25]): 41.3% | Efficacy (Rattus norvegicus [26]): >1 mg/kg | Arrhythmias times (Rattus norvegicus [27]): 85.4

CCCCc1ccc(C(=O)COC2=C(O)C(=O)OC2C(O)CO)cc1 (stereo unspecified)
inhibition at 100 µg/mL (Cavia porcellus [28]): 52.8% | inhibition at 30 µg/mL (Cavia porcellus [29]): 36.2% | inhibition at 30 µg/mL (Cavia porcellus [30]): 8.8% | inhibition at 300 µg/mL (Cavia porcellus [31]): 67.1% | Inhibition (Cavia porcellus [21]): 25.6% | inhibition at 100 µg/mL (Cavia porcellus [32]): 17% | Arrhythmias times (Rattus norvegicus [13]): 325 | inhibition (Rattus norvegicus [3]): 82%

CCOC1=C(O)C(=O)OC1C(O)CO (stereo unspecified)
Arrhythmias times (Rattus norvegicus [33]): 591 | inhibition (Rattus norvegicus [3]): 2%

CCCCCCCCCCCC1OCC(C2OC(O)=C(O)C2=O)O1 (stereo unspecified)
Delta heart rate (Rattus norvegicus [34]): -10.3 beats min-1 | Inhibition (Rattus norvegicus [35]): 19% | Delta blood pressure (Rattus norvegicus [36]): -7 mmHg | Delta heart rate (Rattus norvegicus [37]): -75 beats min-1 | Arrhythmias times (Rattus norvegicus [12]): 420.8 | Arrhythmias times (Rattus norvegicus [2]): 186 | Delta blood pressure (Rattus norvegicus [38]): -30.3 mmHg | Efficacy (Rattus norvegicus [22]): 30 mg/kg | inhibition (Rattus norvegicus [3]): 89% | Efficacy (Rattus norvegicus [26]): >1 mg/kg
